Source: ChEMBL document CHEMBL1148251, “Syntheses of sphingosine-1-phosphate analogues and their interaction with EDG/S1P receptors” (Bioorg Med Chem Lett, 2004)

Assays:
Type in all cases: cell-based
[1] = target: Sphingosine 1-phosphate receptor 1 (Homo sapiens) (UniProt P21453); assay: Percent binding affinity to displace radioligand [3H]SIP from Sphingosine 1-phosphate receptor Edg-1 expressed in CHO cells
Summary of the method: (§1)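 Whole transfected CHO cells (Edg-1, Edg-3 or Edg-5; mock-transfected control), confluent, rinsed twice in ice-cold buffer (20 mM Tris–HCl pH 7.5, 100 mM NaCl, 15 mM NaF, 0.4% BSA), then held on ice 90 min with 2 nM [3H]-S1P ± 1 µM test ligand. Unbound label washed off, cells solubilized in SDS/NaOH/Na2CO3, bound radioactivity counted by liquid scintillation; duplicate determinations, mean ± SD.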

[2] = target: Sphingosine 1-phosphate receptor 2 (Homo sapiens) (UniProt O95136); assay: Percent binding affinity to displace radioligand [3H]-SIP from EDG-5/S1P2 receptors expressed in CHO cells; summary of the method: as §1
Sequence of Sphingosine 1-phosphate receptor 2 (Homo sapiens) (O95136 whole entry): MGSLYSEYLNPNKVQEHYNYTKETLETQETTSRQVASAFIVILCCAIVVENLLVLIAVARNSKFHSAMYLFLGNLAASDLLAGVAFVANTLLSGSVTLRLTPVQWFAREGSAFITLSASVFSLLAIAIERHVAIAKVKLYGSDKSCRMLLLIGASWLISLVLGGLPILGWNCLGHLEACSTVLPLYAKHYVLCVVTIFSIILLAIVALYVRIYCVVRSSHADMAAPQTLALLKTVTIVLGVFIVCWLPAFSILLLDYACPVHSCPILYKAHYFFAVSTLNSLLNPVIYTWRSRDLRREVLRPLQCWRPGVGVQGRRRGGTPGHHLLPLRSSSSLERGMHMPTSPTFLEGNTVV

[3] = target: Sphingosine 1-phosphate receptor 3 (Homo sapiens) (UniProt Q99500); assay: Percent binding affinity to displace radioligand [3H]SIP from EDG-3/S1P3 receptors expressed in CHO cells; summary of the method: as §1
Sequence of Sphingosine 1-phosphate receptor 3 (Homo sapiens) (Q99500 whole entry): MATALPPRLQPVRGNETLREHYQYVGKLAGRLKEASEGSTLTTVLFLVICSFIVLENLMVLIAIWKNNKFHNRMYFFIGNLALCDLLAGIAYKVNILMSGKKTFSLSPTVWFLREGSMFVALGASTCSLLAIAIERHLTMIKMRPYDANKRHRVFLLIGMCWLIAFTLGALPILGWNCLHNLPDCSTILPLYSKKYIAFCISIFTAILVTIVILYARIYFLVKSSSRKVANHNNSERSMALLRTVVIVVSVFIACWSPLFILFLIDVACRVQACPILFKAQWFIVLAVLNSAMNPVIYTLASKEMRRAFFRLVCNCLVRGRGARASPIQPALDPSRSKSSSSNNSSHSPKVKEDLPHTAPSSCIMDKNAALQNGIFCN

Sequence of Sphingosine 1-phosphate receptor 1 (Homo sapiens) (P21453 whole entry): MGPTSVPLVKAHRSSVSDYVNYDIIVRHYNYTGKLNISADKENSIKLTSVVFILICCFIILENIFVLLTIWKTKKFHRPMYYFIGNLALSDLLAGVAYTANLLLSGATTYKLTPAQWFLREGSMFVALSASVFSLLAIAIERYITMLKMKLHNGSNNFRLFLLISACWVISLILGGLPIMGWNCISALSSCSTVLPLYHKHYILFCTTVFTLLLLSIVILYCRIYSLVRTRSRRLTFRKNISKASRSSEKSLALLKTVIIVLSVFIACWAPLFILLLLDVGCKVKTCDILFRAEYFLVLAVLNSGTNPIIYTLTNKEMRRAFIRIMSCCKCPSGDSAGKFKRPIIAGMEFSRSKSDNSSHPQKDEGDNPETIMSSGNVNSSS

Row | % binding [1] | % binding [2] | % binding [3] | Compound
1 | 51.4% |  |  | CCCCCCCCCCCCC/C=C/[C@@H](O)[C@H](COP(=O)(O)O)NCC
2 |  | 84% | 82% | CCCCCCCCCCCCCC[C@@H](N)COP(=O)(O)O
3 | 55.1% |  |  | CCCCCCCCCCCCC/C=C/[C@@H](O)[C@H](COP(=O)(O)O)NC
